Laboratory results: ChEMBL document CHEMBL4665830, “Self-Adjuvanting Cancer Vaccines from Conjugation-Ready Lipid A Analogues and Synthetic Long Peptides” (J Med Chem, 2020)
One block for each compound: values may come before it. Active and inactive are the calls of the source. No cut-off for these calls is given here. Where a SMILES comes first, the peptide text is derived from it. [ ]: non-standard residue; d: D form. The star is where a group is joined. X1 = CCCCCCCCCCC[C@H](CC(=O)N[C@H]1[C@H](OC[C@H](NC(=O)C[C@@H](CCCCCCCCCCC)OC(=O)CCCCCCCCC)C(=O)O)O[C@H](CNC(=O)COCCOCCOCCNC(=O)CCCN2C(=O)CC(*)C2=O)[C@@H](OP(=O)(O)O)[C@@H]1OC(=O)C[C@@H](CCCCCCCCCCC)OC(=O)CCCCCCCCC)OC(=O)CCCCCCCCC; X2 = CCCCCCCCCCC[C@H](CC(=O)N[C@H]1[C@H](OC[C@H](NC(=O)C[C@@H](CCCCCCCCCCC)OC(=O)CCCCCCCCC)C(=O)O)O[C@H](COC(=O)COCCOCCOCCNC(=O)CCCN2C(=O)CC(*)C2=O)[C@@H](OP(=O)(O)O)[C@@H]1OC(=O)C[C@@H](CCCCCCCCCCC)OC(=O)CCCCCCCCC)OC(=O)CCCCCCCCC; Mpa = O=C(O)CCS

Key:
[1] = target: T1, Toll-like receptor 4 (Mus musculus) (UniProt Q9QUK6); assay: Activation of TLR4 in C57BL/6 mouse dendritic cells assessed as induction of IL-12p40 secretion at 0.098 to 100 nM incubated for 24 hrs by ELISA; details: Dendritic cell, dose nM 0.098-100, time 24.0 hrs
T1 sequence (whole entry): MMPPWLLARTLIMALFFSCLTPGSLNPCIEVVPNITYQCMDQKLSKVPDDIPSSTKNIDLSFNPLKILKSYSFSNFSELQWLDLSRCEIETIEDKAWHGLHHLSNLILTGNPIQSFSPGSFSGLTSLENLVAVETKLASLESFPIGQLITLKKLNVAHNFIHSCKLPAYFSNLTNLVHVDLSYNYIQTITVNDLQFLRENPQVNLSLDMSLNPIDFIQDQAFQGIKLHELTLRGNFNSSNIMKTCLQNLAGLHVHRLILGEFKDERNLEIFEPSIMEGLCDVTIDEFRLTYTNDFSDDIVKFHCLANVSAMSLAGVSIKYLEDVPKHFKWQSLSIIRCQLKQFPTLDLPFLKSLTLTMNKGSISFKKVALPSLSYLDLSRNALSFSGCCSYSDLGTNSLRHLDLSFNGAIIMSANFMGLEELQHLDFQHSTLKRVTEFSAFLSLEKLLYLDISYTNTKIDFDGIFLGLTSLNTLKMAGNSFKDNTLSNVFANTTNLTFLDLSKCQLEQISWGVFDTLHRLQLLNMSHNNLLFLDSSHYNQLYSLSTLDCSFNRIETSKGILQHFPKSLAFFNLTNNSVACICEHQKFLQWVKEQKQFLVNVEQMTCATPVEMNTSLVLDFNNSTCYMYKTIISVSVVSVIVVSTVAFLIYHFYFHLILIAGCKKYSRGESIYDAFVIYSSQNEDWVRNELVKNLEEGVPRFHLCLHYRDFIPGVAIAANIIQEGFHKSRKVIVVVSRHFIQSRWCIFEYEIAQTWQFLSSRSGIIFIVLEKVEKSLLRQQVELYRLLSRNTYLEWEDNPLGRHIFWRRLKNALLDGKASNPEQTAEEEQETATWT
Summary of the method: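 D1 cells (immature spleen-derived DC line, C57BL/6 H-2b), 50 000 per well in R1-supplemented IMDM, given an equal volume of 2x compound in medium (500 μM DMSO stocks, sonicated 15 min). Incubated 24 h at 37 °C; IL-12p40 in supernatant measured by ELISA. MPLA served as TLR4 control; unconjugated peptide as negative control.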

[2] = system: Mus musculus; assay: Induction of T-cell activation in C57BL/6 mouse assessed as induction of SIINFEKL-specific T-cell responses in blood at 5 nmol dosed intradermally; type: functional, organism-based
[3] = system: B3Z; assay: Induction of T-cell activation in SIINFEKL-specific mouse B3Z cells at 0.875 to 7 uM by colorimetry based in-vitro antigen presentation assay; type: functional; details: dose microM 0.875-7
[4] = system: Mus musculus; assay: Induction of T-cell activation in C57BL/6 mouse assessed as induction of differentiation into memory CD127+/KLRG1low responses at 5 nmol dosed intradermally followed by booster dose after 14 days and measured after 7 days; type: functional, organism-based; details: time 21.0 day
[5] = system: Mus musculus; assay: Induction of T-cell activation in C57BL/6 mouse assessed as induction of SIINFEKL-specific T-cell responses in blood at 5 nmol dosed intradermally followed by booster dose after 14 days and measured after 7 days; type: functional, organism-based; details: time 21.0 day
[6] = system: Mus musculus; assay: Induction of T-cell activation in C57BL/6 mouse assessed as induction of specific killing of the SIINFEKL-loaded target cells in spleen at 5 nmol dosed intradermally followed by booster dose after 14 days and 1 week later injection of cells loaded with SIINFEKL peptide and measured after 18 hrs post last dose by CFSE staining based flow cytometric analysis; type: functional, organism-based; details: time 21.0 day
[7] = system: Mus musculus; assay: Induction of T-cell activation in C57BL/6 mouse assessed as induction of SIINFEKL-specific T-cell responses in inguinal lymph nodes at 5 nmol dosed intradermally followed by booster dose after 14 days and measured after 8 days; type: functional, organism-based; details: time 22.0 day
[8] = system: Mus musculus; assay: Induction of T-cell activation in C57BL/6 mouse assessed as increase in SIINFEKL-specific CD8+ T cells level in inguinal lymph nodes at 5 nmol dosed intradermally followed by booster dose after 14 days and 1 week later injection of cells loaded with SIINFEKL peptide and measured after 18 hrs post last dose by CFSE staining based flow cytometric analysis; type: functional, organism-based; details: time 21.0 day
[9] = system: Mus musculus; assay: Induction of T-cell activation in C57BL/6 mouse assessed as induction of SIINFEKL-specific T-cell responses in spleen at 5 nmol dosed intradermally followed by booster dose after 14 days and measured after 8 days; type: functional, organism-based; details: time 22.0 day
[10] = system: Mus musculus; assay: Induction of T-cell activation in C57BL/6 mouse assessed as induction of differentiation into effector memory T cells at 5 nmol dosed intradermally followed by booster dose after 14 days and measured after 7 days; type: functional, organism-based; details: time 21.0 day

Activity ([1]; filed as activator): Active
SMILES: CCCCCCCCCCC[C@@H](O)CC(=O)N[C@@H]1[C@@H](OC(=O)C[C@H](O)CCCCCCCCCCC)[C@H](O)[C@@H](CO[C@@H]2O[C@H](CO)[C@@H](OP(=O)(O)O)[C@H](OC(=O)C[C@@H](CCCCCCCCCCC)OC(=O)CCCCCCCCC)[C@H]2NC(=O)C[C@@H](CCCCCCCCCCC)OC(=O)CCCCCCCCC)O[C@H]1O

Activity ([1]; filed as activator): Active
SMILES: CCCCCCCCCCC[C@H](CC(=O)N[C@H]1[C@H](OC[C@H](NC(=O)C[C@@H](CCCCCCCCCCC)OC(=O)CCCCCCCCC)C(=O)O)O[C@H](CNC(=O)COCCOCCOCCNC(C)=O)[C@@H](OP(=O)(O)O)[C@@H]1OC(=O)C[C@@H](CCCCCCCCCCC)OC(=O)CCCCCCCCC)OC(=O)CCCCCCCCC

Activity ([1]; filed as activator): Active
SMILES: CCCCCCCCCCC[C@H](CC(=O)N[C@H]1[C@H](OC[C@H](NC(=O)C[C@@H](CCCCCCCCCCC)OC(=O)CCCCCCCCC)C(=O)O)O[C@H](CO)[C@@H](OP(=O)(O)O)[C@@H]1OC(=O)C[C@@H](CCCCCCCCCCC)OC(=O)CCCCCCCCC)OC(=O)CCCCCCCCC
Activity [2]: Active
Activity [3]: Active

Activity [1]: inactive
SMILES: CCCCCCCCCCC[C@H](CC(=O)N[C@H]1[C@H](OC[C@H](NC(=O)C[C@@H](CCCCCCCCCCC)OC(=O)CCCCCCCCC)C(=O)O)O[C@H](COC(=O)CCCCCCCCCCNC(C)=O)[C@@H](OP(=O)(O)O)[C@@H]1OC(=O)C[C@@H](CCCCCCCCCCC)OC(=O)CCCCCCCCC)OC(=O)CCCCCCCCC

Activity ([1]; filed as activator): Active
SMILES: CCCCCCCCCCC[C@H](CC(=O)N[C@H]1[C@H](OC[C@H](NC(=O)C[C@@H](CCCCCCCCCCC)OC(=O)CCCCCCCCC)C(=O)O)O[C@H](COC(=O)COCCOCCOCCNC(C)=O)[C@@H](OP(=O)(O)O)[C@@H]1OC(=O)C[C@@H](CCCCCCCCCCC)OC(=O)CCCCCCCCC)OC(=O)CCCCCCCCC

Activity [1]: inactive
SMILES: CCCCCCCCCCC[C@H](CC(=O)N[C@H]1[C@H](OC[C@H](NC(=O)C[C@@H](CCCCCCCCCCC)OC(=O)CCCCCCCCC)C(=O)O)O[C@H](CNC(=O)COCCOCCOCCNC(=O)CCCN2C(=O)CC(SCCC(=O)N[C@@H](CC(=O)O)C(=O)N[C@@H](CCC(=O)O)C(=O)N[C@H](C(=O)N[C@@H](CO)C(=O)NCC(=O)N[C@@H](CC(C)C)C(=O)N[C@@H](CCC(=O)O)C(=O)N[C@@H](CCC(N)=O)C(=O)N[C@@H](CC(C)C)C(=O)N[C@@H](CCC(=O)O)C(=O)N[C@@H](CO)C(=O)N[C@H](C(=O)N[C@H](C(=O)N[C@@H](CC(N)=O)C(=O)N[C@@H](Cc3ccccc3)C(=O)N[C@@H](CCC(=O)O)C(=O)N[C@@H](CCCCN)C(=O)N[C@@H](CC(C)C)C(=O)N[C@@H](C)C(=O)N[C@@H](C)C(=O)N[C@@H](C)C(=O)N[C@@H](C)C(=O)N[C@@H](C)C(=O)N[C@@H](CCCCN)C(N)=O)[C@@H](C)CC)[C@@H](C)CC)C(C)C)C2=O)[C@@H](OP(=O)(O)O)[C@@H]1OC(=O)C[C@@H](CCCCCCCCCCC)OC(=O)CCCCCCCCC)OC(=O)CCCCCCCCC (stereo not given in full) ([Mpa](X1)DEVSGLEQLESIINFEKLAAAAAK-NH2)
Activity [4]: Active
Activity [2]: Active
Activity [5]: Active
Activity [3]: Active
Activity [6]: Active
Activity [7]: Active
Activity [8]: Active
Activity [9]: Active
Activity [10]: Active

Activity ([1]; filed as activator): Active
SMILES: CCCCCCCCCCC[C@H](CC(=O)N[C@H]1[C@H](OC[C@H](NC(=O)C[C@@H](CCCCCCCCCCC)OC(=O)CCCCCCCCC)C(=O)O)O[C@H](COC(=O)COCCOCCOCCNC(=O)CCCN2C(=O)CC(SCCC(=O)N[C@@H](CC(=O)O)C(=O)N[C@@H](CCC(=O)O)C(=O)N[C@H](C(=O)N[C@@H](CO)C(=O)NCC(=O)N[C@@H](CC(C)C)C(=O)N[C@@H](CCC(=O)O)C(=O)N[C@@H](CCC(N)=O)C(=O)N[C@@H](CC(C)C)C(=O)N[C@@H](CCC(=O)O)C(=O)N[C@@H](CO)C(=O)N[C@H](C(=O)N[C@H](C(=O)N[C@@H](CC(N)=O)C(=O)N[C@@H](Cc3ccccc3)C(=O)N[C@@H](CCC(=O)O)C(=O)N[C@@H](CCCCN)C(=O)N[C@@H](CC(C)C)C(=O)N[C@@H](C)C(=O)N[C@@H](C)C(=O)N[C@@H](C)C(=O)N[C@@H](C)C(=O)N[C@@H](C)C(=O)N[C@@H](CCCCN)C(N)=O)[C@@H](C)CC)[C@@H](C)CC)C(C)C)C2=O)[C@@H](OP(=O)(O)O)[C@@H]1OC(=O)C[C@@H](CCCCCCCCCCC)OC(=O)CCCCCCCCC)OC(=O)CCCCCCCCC (stereo not given in full) ([Mpa](X2)DEVSGLEQLESIINFEKLAAAAAK-NH2)
Activity [4]: Active
Activity [2]: Active
Activity [5]: Active
Activity [3]: Active
Activity [7]: Active
Activity [9]: Active
Activity [10]: Active
